# HIV Env fusion: HIV envelope-mediated fusion inhibition. HeLa-JRFL Env/CEM21 cell fusion, luciferase. inhibition, % at 12.3 µM. 360,000 compounds, 1.1% hits. AID 651610;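 active = mean replicate inhibition score of at least 50 and every replicate individually at or above 50; inconclusive = only one of the two criteria met; inactive = mean below 50 and not all replicates reaching 50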;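 note: 0% = plate neutral controls and 100% = maraviroc near 300 nM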
# FN deposition inh: fibronectin deposition inhibition; AH1F fibroblasts, Alexa488-fibronectin deposition fluorescence, overnight; AID 743247; inhibition, % at 12.6 µM; 350,000 compounds, 0.086% hits;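 active = mean inhibition across replicates of 30% or more, regardless of how many single replicates reach that level; inconclusive = mean under 30% yet at least half of replicates reach 30%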;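 note: positive control wells lacked labelled fibronectin entirely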
#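 Material – AH1F fibroblast monolayer, labelled fibronectin deposition · Reagent – labelled fibronectin 24 nM · Timing – 1 h adhesion, overnight exposure · Measured by – fluorescence at 485 nm excitation, 525 nm emission · Read-out – inhibition of fibronectin deposition signal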
# MLL AF4-AF9 inh: blocks AF4 peptide binding to human AF9. 350,000 compounds, 0.47% hits. inhibition, % at 10 µM. AID 651704. P42568. AlphaScreen, biotin-AF4 peptide binding to FLAG-AF9;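 active = every replicate reaching a set inhibition limit, whatever the replicate mean, cut at about 25% in these data; inconclusive = mean inhibition reaches that limit but some replicates miss it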;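 note: 0% = plate neutral control median and 100% = total signal loss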
# Target sequence (P42568 whole entry, looked up): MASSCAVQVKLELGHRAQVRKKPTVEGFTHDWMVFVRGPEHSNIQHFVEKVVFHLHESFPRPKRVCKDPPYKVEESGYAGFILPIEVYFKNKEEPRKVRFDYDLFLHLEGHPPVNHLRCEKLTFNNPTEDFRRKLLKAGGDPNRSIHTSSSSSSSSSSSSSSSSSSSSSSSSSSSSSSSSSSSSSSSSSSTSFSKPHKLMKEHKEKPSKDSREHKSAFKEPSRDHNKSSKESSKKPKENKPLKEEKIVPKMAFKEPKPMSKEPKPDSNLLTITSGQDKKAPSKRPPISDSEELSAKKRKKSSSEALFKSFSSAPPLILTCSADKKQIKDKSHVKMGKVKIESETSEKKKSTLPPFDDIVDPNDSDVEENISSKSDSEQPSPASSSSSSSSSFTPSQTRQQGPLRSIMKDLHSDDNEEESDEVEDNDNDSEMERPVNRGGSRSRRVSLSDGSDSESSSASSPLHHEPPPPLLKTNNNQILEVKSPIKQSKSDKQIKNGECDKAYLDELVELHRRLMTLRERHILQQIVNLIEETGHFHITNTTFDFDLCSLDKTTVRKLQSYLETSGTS
# EWS-Fli inh: EWS/Fli transcriptional activity inhibition | A673 NR0B1-luciferase reporter, viability-normalised | 350,000 compounds, 0.67% hits | inhibition, % at 12.6 µM;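 active = mean inhibition of at least 50% after viability correction, with every replicate also passing that limit; inconclusive = mean reaches 50% but only one of two replicates passes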;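 note: firefly luciferase signal divided by Alamar Blue viability fluorescence both relative to DMSO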
# PAX8 inh HTS: inhibitors of PAX8 transcriptional activity in RMG-I cells | RMG-I TPO-luciferase reporter, SteadyGlo, 24 h | inhibition, % at 12.6 µM | 360,000 compounds, 1.2% hits;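 active = mean replicate inhibition at least 60% with every replicate also reaching 60%; inconclusive = only one of the two criteria is met; inactive = mean below 60% and not all replicates reaching 60%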;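 note: luciferase light reporting Pax8 driven TPO promoter activity; plate controls were median of neutral control wells for no effect and mitoxantrone controls for full effect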
# N-glyco inh: blocks N-linked glycosylation in D54 reporter cells | reporter increase, % at 12.5 µM | 360,000 compounds, 0.23% hits | D54 ERlucT glycosylation luciferase reporter, 24 h; percent of 100 nM tunicamycin response | AID 588692;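 active = mean luciferase reporter signal, scaled so untreated is 0 and the glycosylation-blocking control 100, at or above a set limit in every replicate; inconclusive = mean reaches the limit but not every replicate does; inactive = mean below the limit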;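 note: luciferase carries N-glycosylation sites so blocking glycosylation raises the light; 0% = median of neutral control wells and 100% = median of 100 nM tunicamycin wells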
# * hit, by the source's call; ? = inconclusive; · = no result shown; [ ] = another dose, or the depositor's remark. In the library only some 2.5% were active in any assay of this set; here they are far more common.
SMILES,HIV Env fusion,FN deposition inh,MLL AF4-AF9 inh,EWS-Fli inh,PAX8 inh HTS,N-glyco inh
CO[C@@H]1CN(C)C(=O)c2cc(NS(=O)(=O)c3ccccc3F)ccc2OC[C@H](C)NC[C@@H]1C,1[16.7 µM],-3,-3,2,·,·
COc1ccc(-c2ccccc2C2Cc3nnccc3CN2)cc1 (stereo not drawn),20,-17,·,-4,72*,·
CCN(C[C@H]1N[C@@](C)(C(=O)OC)[C@H]2C(=O)N(Cc3ccccc3)C(=O)[C@@H]12)C(=O)Nc1ccc(F)cc1,57*,4,-1,-3,15,0
C=C1C(=O)C2=CC1CCC(=O)C1(C)CCC(OC(C)=O)C(C)(C)C1CC2O (stereo not drawn),-41,14,0,57*,105*,-22
Oc1ccc2ccccc2c1CN1CC2CCC(CC2)C1,?,14,1,12,84*,-4
C[C@H](CO)N1C[C@H](C)[C@H](CN(C)C(=O)c2ccncc2)OCCCC[C@H](C)Oc2ccc(NC(=O)c3ccccc3)cc2C1=O,-4[16.7 µM],·,-1,·,-2,·
C[C@H](CO)N1C[C@H](C)[C@@H](CN(C)Cc2ccc(Cl)c(Cl)c2)OCCCC[C@H](C)Oc2ccc(N(C)C)cc2C1=O,·,·,43*,6,-4,·
O=C(COc1ccccc1C(=O)Nc1ccccc1)c1ccc(Br)cc1,-3,10,-1,1,-1,-6
CCCN1[C@@H]2Cn3c(ccc(-c4ccccc4)c3=O)[C@H]1[C@@H](C(=O)N1CCCCC1)[C@@H]2CO,·,·,1,-10,·,·
CCOc1ccc2nc(C)cc(Nc3cccc([N+](=O)[O-])c3)c2c1,10,3,3,72*,-3,-10
C[C@H](CO)N1C[C@H](C)[C@H](CN(C)Cc2cccc(F)c2)OCc2ccccc2-c2ccccc2C1=O,75*[16.7 µM],-16,·,2,10,·
O=C(C[C@@H]1CC[C@@H]2[C@H](COC[C@@H](O)CN2C(=O)Nc2cc(Cl)cc(Cl)c2)O1)NCC1CCCCC1,·,-12,-1,7,27,·
C[C@H](CO)N1C[C@H](C)[C@H](CN(C)S(=O)(=O)c2ccc(Cl)cc2)Oc2ccc(NC(=O)CCCN(C)C)cc2C1=O,·,·,-2,15,0,·
C[C@@H]1CCCCO[C@@H](CN(C)C(=O)Nc2ccc(C(F)(F)F)cc2)[C@@H](C)CN([C@H](C)CO)C(=O)c2cc(NS(=O)(=O)c3cccs3)ccc2O1,-60[16.7 µM],·,-2,10,·,·
Cc1ccc(CN2CC(=O)N3[C@H]4c5ccccc5OC[C@@H]4[C@H](c4ccccc4)[C@]3(C)C2=O)cc1,?,0,4,9,8,-3
COc1ccc(CN(C)C[C@H]2Oc3ccc(NC(=O)Nc4ccc5c(c4)OCO5)cc3CC(=O)N([C@@H](C)CO)C[C@@H]2C)cc1,-2[16.7 µM],1,12,-2,-5,·
O=C(C[C@H]1C[C@H]2c3cc(NS(=O)(=O)c4ccc(F)cc4)ccc3O[C@H]2[C@H](CO)O1)NCc1ccc(-c2ccccc2)cc1,54[16.7 µM],4,0,31,84*,·
CCC(=O)Nc1ccc2c(c1)OC[C@H](C)N(Cc1nccs1)C[C@H](C)[C@H](OC)CN(C)C2=O,·,-13,4,-4,·,·
Cc1nnc(Sc2cc(NCCCO)c([N+](=O)[O-])c3nonc23)s1,-5,-3,12,2,75*,6
C[C@@H]1CCCCO[C@H](CN(C)Cc2ccncc2)[C@H](C)CN([C@@H](C)CO)C(=O)c2cc(NC(=O)Nc3ccccc3)ccc2O1,-37[16.7 µM],0,6,·,29,·
CN(Cc1cccs1)c1ncnc2sccc12,70*,-9,·,·,·,-4
O=C(C[C@H]1CC[C@@H]2[C@H](COC[C@H](O)CN2Cc2nccs2)O1)NCc1ccc(Oc2ccccc2)cc1,·,-4,1,·,·,·
CCc1cc2c3c(c1)C(C)CC(C)(C)N3C(=O)/C2=C1\SC(=O)NC1=O (stereo not drawn),-2,-5,·,17,-4,0
O=C(Nc1nc2ccccc2[nH]1)c1ccccc1,·,·,·,·,·,-11
Cc1ccc(S(=O)(=O)N(C)C[C@H]2Oc3ccc(NC(=O)CCC(F)(F)F)cc3CC(=O)N([C@H](C)CO)C[C@@H]2C)cc1,·,·,0,4,-3,·
SMILES,HIV Env fusion,FN deposition inh,MLL AF4-AF9 inh,EWS-Fli inh,PAX8 inh HTS,N-glyco inh
COc1ccc(C2C3=C(Nc4ncnn42)c2ccccc2CCC3)cc1 (stereo not drawn),0,-3,·,·,·,2
C[C@@H]1CN([C@@H](C)CO)S(=O)(=O)c2ccc(/C=C/c3ccccc3)cc2O[C@@H]1CN(C)C(=O)C1CC1,55*[16.7 µM],-5,5,0,·,·
CCCNC(=O)N1C[C@@H](C)[C@H](OC)CN(C)C(=O)c2ccc(NC(C)=O)cc2OC[C@@H]1C,·,8,-6,·,·,·
CN(C)c1cccc(F)c1C(=O)NC(=O)Nc1ccc(Cl)cc1,-68,8,0,53*,·,17
C[C@@H]1CN([C@@H](C)CO)C(=O)c2cc(NC(=O)Nc3ccc(F)cc3)ccc2O[C@@H](C)CCCCO[C@H]1CN(C)Cc1ccccc1,8[16.7 µM],·,10,8,45,·
COc1ccc2c(c1)[C@H]1[C@H](CO2)[C@H](c2ccccc2)[C@]2(C)C(=O)Nc3cc(OC)c(OC)cc3C(=O)N12,102*,5,6,36,6,59*
COc1ccc([C@@H]2[C@@H]3C(=O)N(C(C)(C)C)C(=O)[C@@H]3[C@]3(Cc4ccc(Cl)cc4)C(=O)N(c4cccc(F)c4)C(=O)N23)cc1,107*,-1,3,-10,5,-1
Nc1ccc2cc3[nH]c4cc(N)ccc4c3nc2c1,61*,-425,-9,42,90*,-19
CC(C)NC(=O)N(C)C[C@H]1Oc2ccc(NC(=O)Nc3ccc(F)cc3)cc2C(=O)N([C@@H](C)CO)C[C@@H]1C,·,·,-1,-4,-10,·
CCC(=NCCc1c(C)[nH]c2ccc(OC(F)(F)F)cc12)C1=C(O)CC(c2ccccc2)CC1=O (stereo not drawn),-43,-6,8,51*,11,?
Cc1cc(-c2nnc3n2N=C(c2ccc(-c4ccccc4)cc2)CS3)n[nH]1,·,·,·,·,·,37*
O=C(OCc1ccccc1)c1ccc(NCc2cc(O)ccc2O)cc1,-67,29,11,62*,59,5
Fc1cccc(Cl)c1/C=C/c1cnc2ccccc2n1,-29,4,4,82*,-5,-17
O=C(Nc1ccc(S(=O)(=O)N2CCCC2)cc1)c1cnccn1,-11,0,1,-4,-24,1
C[C@@H]1CCCCO[C@@H](CN(C)Cc2ccc(Cl)c(Cl)c2)[C@@H](C)CN([C@@H](C)CO)C(=O)c2cc(NC(=O)NC3CCCCC3)ccc2O1,4[16.7 µM],·,4,-5,53,·
CO[C@H](CN(C)Cc1nccs1)[C@H](C)CN([C@H](C)CO)S(=O)(=O)c1ccc(C)cc1,·,-6,3,-3,·,·
C[C@H](CO)N1C[C@H](C)[C@@H](CN(C)CC2CCCCC2)Oc2ccc(NC(=O)C3CC3)cc2CC1=O,-9[16.7 µM],·,4,-9,·,·
O=C(C[n+]1cc(-c2ccc(Cl)cc2)n2c1CCC2)N1c2ccccc2Sc2ccccc21,-2,-2,·,·,70*,1
O=C(NCCc1cccs1)c1ccc(Cl)cc1,-10,-4,-1,10,-28,-17
COc1ccc(C(=O)c2cc([N+](=O)[O-])ccc2N2CCOCC2)cc1,-6,-33,13,48,105*,16
C[C@H](NC(=O)C[C@@H]1C[C@@H]2c3cc(NC(=O)CC4CC4)ccc3O[C@@H]2[C@@H](CO)O1)c1ccccc1,·,2,-2,-12,·,·
C[C@@H]1CCCCO[C@H](CN(C)Cc2ccccc2)[C@@H](C)CN([C@@H](C)CO)C(=O)c2cc(NS(=O)(=O)c3ccc(F)cc3)ccc2O1,-9[16.7 µM],-7,4,4,18,·

# Compound activity from PubChem BioAssay.
